Data from article PMC3601785 (ACS medicinal chemistry letters, 2012).

Assays:
[1] = pharmacokinetic analysis, single i.v. or i.p. dose; format: in vivo, male CD-1 mice; conditions: male, CD-1, mouse, plasma, other: intravenous (i.v.) or intraperitoneal (i.p.)
Procedure, shortened: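 Single dose given iv or ip to male CD-1 mice in 1:1:15 Cremophor:EtOH:phosphate-buffered saline. Plasma concentrations used to derive half-life, Cmax, C0 (maximum plasma concentration extrapolated to t = 0) and AUC extrapolated to infinity and normalized to dose in mg/kg.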

[2] = test system: mitogen-and stress-activated kinase; conditions: cited from earlier work
Aurora B = conditions: [ATP] lower than in the RSK assay; cited from earlier work
PIM 3 = conditions: [ATP] lower than in the RSK assay; cited from earlier work
[3] = test system: RSK biomarkers (peEF2, cyclin D1, phospho-motif) in MCF-7 cells; assay: RSK biomarkers in PMA-stimulated MCF-7 cells by immunoblotting; format: cell-based, human; conditions: MCF-7 cells pre-treated with SL0101 (100 μM) or 7 (25 μM), then PMA
Procedure, shortened: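 MCF-7 cells pretreated with test compound (reference inhibitor 100 μM; analogue 25 μM) or vehicle, then treated with DMSO or the mitogen PMA. Lysates analysed by immunoblotting for RSK biomarkers, including eEF2 phosphorylation.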

p70 S6 kinase = conditions: cited from earlier work
aqueous solubility = format: physicochemical
[4] = biological target: T1, purified, recombinant RSK2 (Homo sapiens, UniProt P51812); assay: in vitro kinase assay, inhibition of purified recombinant RSK2; format: biochemical
MCF-7 cells = assay: MCF-7 proliferation; format: cell-based, human
Procedure, shortened: (§1)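 Test compound added at time 0 at various concentrations. Proliferation read as cellular ATP content after 48 h of treatment. Values expressed as fold proliferation as a percentage of vehicle-treated cells. n = 3 experiments, each in quadruplicate, with SD and Student's t test against vehicle; for MCF-7, also against the reference inhibitor.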

MCF-10A cells = assay: MCF-10A proliferation; format: cell-based; conditions: various concentrations, 48 h
Procedure, shortened: as §1

[5] = biological target: T1, purified, recombinant RSK2; conditions: cited from earlier work

T1 sequence (P51812 whole entry, species assumed): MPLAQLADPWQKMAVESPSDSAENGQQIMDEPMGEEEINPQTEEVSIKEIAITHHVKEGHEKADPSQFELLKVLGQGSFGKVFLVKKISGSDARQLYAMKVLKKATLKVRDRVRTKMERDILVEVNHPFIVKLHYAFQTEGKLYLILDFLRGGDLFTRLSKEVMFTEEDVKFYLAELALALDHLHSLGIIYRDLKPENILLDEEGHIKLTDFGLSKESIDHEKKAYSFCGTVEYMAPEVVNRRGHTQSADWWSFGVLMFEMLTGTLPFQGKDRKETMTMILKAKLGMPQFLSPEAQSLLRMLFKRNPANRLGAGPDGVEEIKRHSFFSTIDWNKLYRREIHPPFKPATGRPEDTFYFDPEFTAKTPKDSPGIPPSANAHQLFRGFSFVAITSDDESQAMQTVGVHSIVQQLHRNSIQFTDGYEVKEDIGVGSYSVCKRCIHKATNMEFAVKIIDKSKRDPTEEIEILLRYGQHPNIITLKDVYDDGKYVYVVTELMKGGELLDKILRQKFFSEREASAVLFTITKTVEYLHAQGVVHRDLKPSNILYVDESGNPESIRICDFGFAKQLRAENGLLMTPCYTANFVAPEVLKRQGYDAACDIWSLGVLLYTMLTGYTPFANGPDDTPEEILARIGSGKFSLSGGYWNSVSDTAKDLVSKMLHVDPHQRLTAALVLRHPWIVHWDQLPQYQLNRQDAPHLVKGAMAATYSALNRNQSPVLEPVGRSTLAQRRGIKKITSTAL

CC(=O)O[C@@H]1[C@@H](OC(C)=O)[C@@H](O)[C@H](Oc2c(-c3ccc(O)cc3)oc3cc(O)cc(O)c3c2=O)O[C@H]1C [SL0101]
half-life [1]: < 30 min
inhibition of mitogen-and stress-activated kinase [2]: did not inhibit
inhibition of Aurora B (Aurora B): partially inhibit
inhibition of PIM 3 (PIM 3): partially inhibit
cyclin D1 levels [3]: decreased cyclin D1 levels
intensity of band at ~ 27 kDa, (Lys/Arg)XX(Lys/Arg)X(pSer/pThr) motif antibody [3]: intensity decreases
peEF2 levels compared to the PMA control [3]: increased peEF2 levels
inhibition of p70 S6 kinase (p70 S6 kinase): did not inhibit
solubility (aqueous solubility; carrier of 1:1:15 Cremophor:EtOH:phosphate-buffered saline was required): limited solubility

CCC[C@@H]1O[C@@H](Oc2c(-c3ccc(O)cc3)oc3cc(O)cc(O)c3c2=O)[C@H](O)[C@H](O)[C@H]1OC(C)=O [compound 5]
change of RSK2 IC50 in comparison to the 5″-n-propyl analogue 3 [4]: increased the IC50, but this difference was not statistically significant

CCC[C@@H]1O[C@@H](Oc2c(-c3ccc(O)cc3)oc3cc(O)cc(O)c3c2=O)[C@H](OC(C)=O)[C@H](O)[C@H]1OC(C)=O [compound 6]
change of RSK2 IC50 in comparison to the 5″-n-propyl analogue 3 [4]: did not alter the IC50

CCC[C@@H]1O[C@@H](Oc2c(-c3ccc(O)cc3)oc3cc(O)cc(O)c3c2=O)[C@H](O)[C@H](OC(C)=O)[C@H]1OC(C)=O [compound 7]
ability to inhibit MCF-7 proliferation, fold better compared to SL0101 (1) (MCF-7 cells): 2 fold
inhibition of MCF-7 proliferation (MCF-7 cells; various concentrations, 48 h): inhibits MCF-7
cyclin D1 levels [3]: decreased cyclin D1 levels
intensity of band at ~ 27 kDa, (Lys/Arg)XX(Lys/Arg)X(pSer/pThr) motif antibody [3]: intensity decreases
peEF2 levels compared to the PMA control [3]: increased peEF2 levels
solubility (aqueous solubility; aqueous solution): ≤ 25 µM
inhibition of MCF-10A proliferation (MCF-10A cells): not MCF-10A proliferation

CCC[C@@H]1O[C@@H](Oc2c(-c3ccc(O)cc3)oc3cc(O)cc(O)c3c2=O)[C@H](OC(C)=O)[C@H](OC(C)=O)[C@H]1OC(C)=O [compound 8]
change of RSK2 IC50 in comparison to the 5″-n-propyl analogue 3 [4]: doubled the IC50

CC1OC(Oc2c(-c3ccc(O)cc3)oc3cc(O)cc(O)c3c2=O)C(O)C(O)C1O (centres unmarked) [deacetylated SL0101]
potency for RSK inhibition, fold less potent than SL0101 (1) [5]: ~ 10 fold
